# In ChEMBL document CHEMBL1144562, “Synthesis of a new class of 2-anilino substituted nicotinyl arylsulfonylhydrazides as potential anticancer and antibacterial agents” (2007):
# Tests used:
# Type in all cases: functional
# [1] = test system: MDA-MB-231; assay: Antitumor activity against MDA-MB-231 cells; settings: Homo sapiens, read-out: Log TGI (converted)
# [2] = test system: MDA-MB-435; assay: Antitumor activity against MDA-MB-435 cells; settings: Homo sapiens
# [3] = test system: BT-549; assay: Antitumor activity against BT549 cells; settings: Homo sapiens
# [4] = test system: T47D; assay: Antitumor activity against T47D cells; settings: Homo sapiens
# Procedure, shortened: (§1)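 Tested in the NCI 60-human-tumour-cell-line panel at five concentrations, in 10-fold dilutions from 10^-4 to 10^-8 M. Three parameters were taken from the dose-response data, each as log10 of the molar concentration: GI50 (50% net growth inhibition), TGI (total growth inhibition) and LC50 (50% net cell death).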
# [5] = test system: Escherichia coli; assay: Antibacterial activity against Escherichia coli MTCC 448 after 18 hrs; settings: MTCC 448, 18 h
# Procedure, shortened: (§2)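 Disc diffusion (Kirby–Bauer) on Mueller-Hinton agar inoculated with fresh bacteria at 1-5 × 10^4 cfu mL-1. Compounds were dissolved in DMF at a range of concentrations, and discs were placed in triplicate. Plates were incubated at 30 °C for 18 h. MIC was taken as the lowest concentration giving no visible bacterial growth on the plate.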
# [6] = test system: Pseudomonas aeruginosa; assay: Antibacterial activity against Pseudomonas aeruginosa MTCC 424 after 18 hrs; settings: MTCC 424, 18 h; procedure, shortened: as §2
# [7] = test system: Staphylococcus epidermidis; assay: Antibacterial activity against Staphylococcus epidermidis MTCC 435 after 18 hrs; settings: MTCC 435, 18 h; procedure, shortened: as §2
# [8] = test system: Bacillus subtilis; assay: Antibacterial activity against Bacillus subtilis MTCC 441 after 18 hrs; settings: MTCC 441, 18 h; procedure, shortened: as §2
# [9] = test system: CCRF-CEM; assay: Antitumor activity against CCRF-CEM cells; settings: Homo sapiens
# [10] = test system: K562; assay: Antitumor activity against K562 cells; settings: Homo sapiens
# [11] = test system: HOP-62; assay: Antitumor activity against HOP62 cells; settings: Homo sapiens
# [12] = test system: HOP-92; assay: Antitumor activity against HOP92 cells; settings: Homo sapiens
# [13] = Antitumor activity against NCI-H322 cells; settings: Homo sapiens
# [14] = test system: NCI-H460; assay: Antitumor activity against NCI-H460 cells; settings: Homo sapiens
# [15] = test system: HCC 2998; assay: Antitumor activity against HCC2998 cells; settings: Homo sapiens
# [16] = test system: HCT-116; assay: Antitumor activity against HCT116 cells; settings: Homo sapiens
# [17] = test system: KM12; assay: Antitumor activity against KM12 cells; settings: Homo sapiens
# [18] = test system: SW-620; assay: Antitumor activity against SW620 cells; settings: Homo sapiens; procedure, shortened: as §1
# [19] = test system: SF-268; assay: Antitumor activity against SF268 cells; settings: Homo sapiens
# [20] = test system: SF-539; assay: Antitumor activity against SF539 cells; settings: Homo sapiens
# [21] = test system: SNB-19; assay: Antitumor activity against SNB19 cells; settings: Homo sapiens; procedure, shortened: as §1
# [22] = test system: SNB-75; assay: Antitumor activity against SNB75 cells; settings: Homo sapiens; procedure, shortened: as §1
# [23] = test system: U-251; assay: Antitumor activity against U251 cells; settings: Homo sapiens; procedure, shortened: as §1
# [24] = read-out: Log LC50 (the source's name) (converted)
smiles,measurement,setting,value
O=C(NNS(=O)(=O)c1ccc(Cl)cc1Cl)c1cccnc1Nc1ccc(Cl)cc1,TGI,[1],50.1 µM
same,GI50,[2],27.5 µM
same,LC50,[2],> 100 µM
same,TGI,[2]; read-out: Log TGI (converted),81.3 µM
same,GI50,[3],16.6 µM
same,LC50,[3],72.4 µM
same,TGI,[3]; read-out: Log TGI (converted),34.7 µM
same,GI50,[4],10.7 µM
same,CC50,[4]; [24],> 100 µM
same,TGI,[4]; read-out: Log TGI (converted),51.3 µM
same,MIC,[5],20 µg/mL
same,MIC,[6],> 25 µg/mL
same,MIC,[7],17 µg/mL
same,MIC,[8],15 µg/mL
same,LC50,[9],> 100 µM
same,GI50,[9]; read-out: GI50,6.62 µM
same,TGI,[9]; read-out: Log TGI (converted),> 100 µM
same,GI50,[9]; read-out: pGI50 (converted),6.61 µM
same,GI50,[10],12.9 µM
same,LC50,[10],50.1 µM
same,TGI,[10]; read-out: Log TGI (converted),25.7 µM
same,GI50,[11],16.6 µM
same,CC50,[11]; [24],85.1 µM
same,TGI,[11]; read-out: Log TGI (converted),38 µM
same,GI50,[12],14.8 µM
same,CC50,[12]; [24],> 100 µM
same,TGI,[12]; read-out: Log TGI (converted),40.7 µM
same,GI50,[13],14.8 µM
same,CC50,[13]; [24],> 100 µM
same,TGI,[13]; read-out: Log TGI (converted),40.7 µM
same,GI50,[14],35.5 µM
same,LC50,[14],> 100 µM
same,TGI,[14]; read-out: Log TGI (converted),100 µM
same,GI50,[15],13.5 µM
same,LC50,[15],61.7 µM
same,TGI,[15]; read-out: Log TGI (converted),28.8 µM
same,GI50,[16],15.5 µM
same,LC50,[16],53.7 µM
same,TGI,[16]; read-out: Log TGI (converted),28.8 µM
same,GI50,[17],13.8 µM
same,CC50,[17]; [24],58.9 µM
same,TGI,[17]; read-out: Log TGI (converted),28.8 µM
same,GI50,[18],28.2 µM
same,CC50,[18]; [24],> 100 µM
same,TGI,[18]; read-out: Log TGI (converted),> 100 µM
same,GI50,[19],36.3 µM
same,LC50,[19],> 100 µM
same,TGI,[19]; read-out: Log TGI (converted),100 µM
same,GI50,[20],19.1 µM
same,LC50,[20],> 100 µM
same,TGI,[20]; read-out: Log TGI (converted),44.7 µM
same,GI50,[21],26.9 µM
same,CC50,[21]; [24],> 100 µM
same,TGI,[21]; read-out: Log TGI (converted),100 µM
same,GI50,[22],22.4 µM
same,CC50,[22]; [24],> 100 µM
same,TGI,[22]; read-out: Log TGI (converted),85.1 µM
same,GI50,[23],34.7 µM
same,LC50,[23],> 100 µM
same,TGI,[23]; read-out: Log TGI (converted),100 µM
